Measured values as given in ChEMBL document CHEMBL4229456, “Salicylic Acid Derivatives Inhibit Oxalate Production in Mouse Hepatocytes with Primary Hyperoxaluria Type 1” (J Med Chem, 2018).

Experiments:
[1] = molecular target: T1, 2-Hydroxyacid oxidase 1 (Mus musculus) (UniProt Q9WU19); assay: Inhibition of mouse recombinant glycolate oxidase expressed in Escherichia coli at 25 uM using glycolate as substrate after 1 min by sulfonated DCIP dye-based assay relative to control
T1 sequence (whole entry): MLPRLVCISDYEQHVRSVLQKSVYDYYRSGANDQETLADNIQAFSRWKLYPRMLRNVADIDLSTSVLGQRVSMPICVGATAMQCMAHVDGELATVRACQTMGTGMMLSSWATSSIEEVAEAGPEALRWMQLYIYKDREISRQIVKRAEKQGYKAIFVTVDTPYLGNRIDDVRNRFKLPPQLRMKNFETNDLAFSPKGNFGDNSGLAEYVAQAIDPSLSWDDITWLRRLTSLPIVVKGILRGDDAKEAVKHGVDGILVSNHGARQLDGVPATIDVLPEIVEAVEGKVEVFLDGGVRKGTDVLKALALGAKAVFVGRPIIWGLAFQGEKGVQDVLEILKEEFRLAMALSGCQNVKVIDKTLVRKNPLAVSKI

[2] = molecular target: T1, 2-Hydroxyacid oxidase 1 (Mus musculus); assay: Inhibition of glycolate oxidase in C57BL/6 Agxt1-/- mouse hepatocytes using glycolate as substrate assessed as relative oxalate level at 10 uM after 24 hrs; type: cell-based
Outline: (§1)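 Primary Agxt1-/- mouse hepatocytes in 6-well plates, serum-free Williams E with 5 mM glycolate, treated with 10 µM compound. Excreted oxalate measured 24 h later by oxalate oxidase–HRP colorimetric kit (595 nm) and expressed relative to untreated control. Mean ± SD, n = 3, one-way ANOVA.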

[3] = molecular target: T2, 2-Hydroxyacid oxidase 1 (Mus musculus, UniProt Q9WU19); assay: Inhibition of mouse recombinant glycolate oxidase expressed in Escherichia coli using glycolate as substrate by sulfonated DCIP dye-based assay
T2 sequence (Q9WU19 whole entry): T1 sequence (whole entry)
Outline: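 Purified recombinant mGO (10 µL at 0.1 µg/µL) with saturating glycolate (22.2 mM) in 50 mM potassium phosphate pH 7. Compound at 0.2 µM–0.2 mM; H2O2 detected by HRP-coupled sulfonated DCIP/4-aminoantipyrine dye at 515 nm. IC50 from nonlinear dose-response fitting.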

[4] = molecular target: T1, 2-Hydroxyacid oxidase 1 (Mus musculus); assay: Inhibition of glycolate oxidase in C57BL/6 Agxt1-/- mouse hepatocytes using glycolate as substrate assessed as reduction in oxalate production at 10 uM after 24 hrs; type: cell-based; outline: as §1
[5] = system: Mus musculus; assay: Reduction in urine oxalate levels in Agxt1-/- mouse model at 110 mg/kg administered via oral gavage measured after 24 hrs post treatment for 11 days relative to control; type: functional; parameters: scale not given: the % may be the effect or the level left
[6] = molecular target: T2, 2-Hydroxyacid oxidase 1; assay: Inhibition of glycolate oxidase in mouse Agxt1-/- hepatocytes using glycolate as substrate assessed as reduction in oxalate production after 72 hrs by sulfonated-DCIP dye-based assay; type: cell-based
[7] = molecular target: T2, 2-Hydroxyacid oxidase 1; assay: Inhibition of glycolate oxidase in mouse Agxt1-/- hepatocytes using glycolate as substrate assessed as reduction in oxalate production after 48 hrs by sulfonated-DCIP dye-based assay; type: cell-based
[8] = molecular target: T2, 2-Hydroxyacid oxidase 1; assay: Inhibition of glycolate oxidase in mouse Agxt1-/- hepatocytes using glycolate as substrate assessed as reduction in oxalate production after 24 hrs by sulfonated-DCIP dye-based assay; type: cell-based
[9] = molecular target: T2, 2-Hydroxyacid oxidase 1; assay: Inhibition of mouse N-terminal His-tagged glycolate oxidase expressed in BL21(DE3) Escherichia coli using glycolate as substrate by Cornish-Bowden plot analysis
Outline: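 Recombinant mouse GO came from E. coli carrying a pET15b Hao1 vector and was purified by affinity chromatography. Glycolate oxidation was run in 50 mM potassium phosphate pH 7. H2O2 was coupled through HRP with sulfonated DCIP/4-aminoantipyrine and read at 515 nm. Inhibitor and substrate concentrations were varied at constant enzyme, and Ki was taken from the line intersection in Cornish-Bowden and Dixon plots.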

[10] = molecular target: T1, 2-Hydroxyacid oxidase 1 (Mus musculus); assay: Inhibition of glycolate oxidase in C57BL/6 Agxt1-/- mouse hepatocytes using glycolate as substrate assessed as relative oxalate level at 12.5 uM after 24 hrs; type: cell-based
Outline: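 Primary hepatocytes were isolated from male C57BL/6 Agxt1-/- mouse liver by in situ collagenase perfusion. They were plated at 3.0x10^5 cells/well in supplemented Williams E with 5% FBS, then switched after 5 h to serum-free medium and treated in the presence of 5 mM glycolate. Medium was collected at 24 h, or 48 and 72 h for dose-response. Oxalate was read by oxalate oxidase/HRP (MBTH/DMAB) at 595 nm relative to control.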

SMILES	inhibition [1]	fold change (FC) [2]	IC50 [3]	other results
O=C(O)c1ccccc1O	18.5%	–	–	–
Cc1ccc(-c2ccc(C(=O)O)c(O)c2)s1	28.7%	0.95	–	–
Nc1ccc(O)c(C(=O)O)c1 [MESALAMINE]	71.9%	0.88	7.8 µM	–
O=Cc1ccc(-c2ccc(C(=O)O)c(O)c2)s1	28.7%	1	–	–
O=C(O)c1ccc(-c2ccc(C(=O)O)c(O)c2)o1	0%	–	–	–
N[C@@H](CCC(=O)Nc1ccc(O)c(C(=O)O)c1)C(=O)O	7.8%	–	–	–
O=Cc1ccc(-c2ccc(O)c(C(=O)O)c2)s1	52.1%	0.93	9.4 µM	–
COc1ccc(COc2ccc(-c3ccc(C(=O)O)c(O)c3)cc2)cc1	65%	0.9	13.8 µM	–
O=C(O)c1ccc(-c2ccsc2)cc1O	41.4%	0.99	21.6 µM	–
O=C(O)c1cc2ccccc2c(/N=N/c2cc(C(F)(F)F)ccc2Cl)c1O	47.4%	0.91	–	–
O=C(O)c1cc(Oc2ccc([N+](=O)[O-])cc2)c2ccccc2c1O	96.3%	0.77	2.9 µM	–
O=Cc1ccc(-c2cccc(C(=O)O)c2)o1	22.7%	0.86	–	–
O=Cc1ccc(-c2ccc(C(=O)O)c(CO)c2)o1	0%	0.98	–	–
COc1cccc(-c2ccc(C(=O)O)c(O)c2)c1	50.9%	0.83	19.5 µM	–
O=C(O)c1ccc(-c2ccc(OCc3ccccc3)cc2)cc1O	83.4%	1.11	10.4 µM	–
COC(=O)c1ccc(-c2ccc(C=O)o2)cc1OC	17.5%	0.9	–	–
Nc1ccc(C(=O)O)c(O)c1	14.9%	–	–	–
O=C(O)c1cc(-c2ccsc2)ccc1O	25.2%	0.94	–	–
O=C(O)c1cc(-c2ccc(CO)o2)ccc1O	98%	0.88	4.6 µM	–
O=C(O)c1cccc(F)c1O	13.5%	–	–	–
O=C(O)c1ccc(-c2ccoc2)cc1O	22.8%	1.02	–	–
O=C(O)c1ccc(-c2ccccc2COc2cccc(C(F)(F)F)c2)cc1O	98.6%	0.62	4.4 µM	inhibition [4]: 30%
O=Cc1ccc(-c2ccc3cc(O)c(C(=O)O)cc3c2)o1	26.2%	–	–	–
O=C(O)c1cc(-c2ccc(OCc3ccccc3)cc2)ccc1O	70.9%	0.8	14.8 µM	–
O=C(O)c1ccc(-c2ccc(O)c(C(=O)O)c2)o1	0%	0.68	–	inhibition [4]: 30%
O=C(O)c1cnc2cc(Cl)ccc2c1O	24.8%	–	–	–

SMILES	inhibition [1]	fold change (FC) [2]	IC50 [3]	other results
O=C(O)c1cc(Sc2nnnn2-c2ccccc2)c2ccccc2c1O	75.3%	0.99	11.1 µM	–
O=C(O)c1ccc(-c2ccc([N+](=O)[O-])cc2)cc1O	41.9%	0.91	19.7 µM	–
COc1ccc(COc2ccc(-c3ccc(O)c(C(=O)O)c3)cc2)cc1	83.8%	1.07	9.5 µM	–
O=C(O)c1ccc(-c2ccncc2)cc1O	22.7%	0.88	–	–
Cc1ccc(/N=N/c2cc(C(=O)O)cc3ccccc23)c(S(=O)(=O)O)c1	1.5%	–	–	–
O=C(O)c1ccc(-c2ccc(CO)o2)cc1O	85.7%	0.88	7.9 µM	–
CC(=O)c1ccc(O)c(C(=O)O)c1	22.1%	–	–	–
O=C(O)c1ccc(-c2ccco2)cc1O	35.8%	0.87	39.3 µM	–
Cn1nccc1-c1ccc(C(=O)O)c(O)c1	16.2%	0.93	–	–
O=C(O)c1cc2ccccc2c(/N=N/c2c(O)cc(S(=O)(=O)O)c3ccccc23)c1O	75.1%	1.11	–	–
COc1cc(-c2ccc(C=O)o2)ccc1C(=O)O	0%	0.82	–	–
O=C(O)c1cc(-c2ccoc2)ccc1O	26.6%	0.89	–	–
O=C(O)c1nnsc1Sc1ccc(Cl)cc1	34.8%	–	43.5 µM	Activity [5]: 30 - 50%; EC50 [6]: 34 µM; EC50 [7]: 33 µM; EC50 [8]: 25.3 µM; IC50 [9]: 43.5 µM; Ki [9]: 20.3 µM; fold change (FC) [10]: 0.63
CC(=O)c1ccc(-c2ccc(C(=O)O)c(O)c2)s1	28.1%	0.89	–	–
O=C(O)c1ccc(Cl)cc1O	20.8%	–	–	–
O=C(O)c1cc(-c2cccs2)ccc1O	30%	0.82	39.5 µM	–
O=C(O)c1cc(-c2ccccc2COc2cccc(C(F)(F)F)c2)ccc1O	96.2%	0.68	3.5 µM	inhibition [4]: 30%
O=C(O)c1ccc(-c2ccccc2COc2cc(F)cc(F)c2)cc1O	77.7%	0.72	8.3 µM	–
O=C(O)c1cc([N+](=O)[O-])c(-c2ccco2)cc1O	5.9%	0.86	–	–
O=C(O)c1cc2cc(Br)ccc2cc1O	42.3%	0.99	39.9 µM	–
O=Cc1ccc(-c2ccc(C(=O)O)c(O)c2)o1	82.8%	0.88	34.5 µM	–
O=C(O)c1ccc(-c2ccc(O)cc2)cc1O	61.3%	0.82	13.5 µM	–
O=C(O)c1ccc(-c2cccs2)cc1O	35.4%	0.74	32.5 µM	–
O=Cc1ccc(-c2ccc(O)cc2)o1	24.2%	0.32	–	–
O=C(O)c1cc(-c2ccccc2COc2cc(F)cc(F)c2)ccc1O	84.5%	0.92	5.8 µM	–
